Legend:
[1] = species: Cavia porcellus; experiment: Inhibition of the Schulz-Dale (SD) reaction-induced contraction in trachea of guinea pig; format: functional
Procedure, shortened: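 Tracheal zig-zag strips from passively sensitized guinea pigs, equilibrated 1 h in Krebs-Henseleit under 95% O2-5% CO2 at 37 °C. Contraction induced by OA at 10 µg/mL final bath concentration. Drug added cumulatively at 7-min intervals once contraction reached plateau; isotonic recording, relaxation scaled to papaverine maximum. Triplicate curves with 4–5 concentrations; IC50 by logit-log fit.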

[2] = tested on: Mus musculus; experiment: Acute lethal toxicity (minimum lethal dose; MLD, po) in mice.; format: organism-based; settings: in vivo
Procedure, shortened: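 Male dd mice (20–25 g), n = 3 per dose, given compound orally. Deaths observed for 7 days; MLD taken as the dose killing at least one mouse.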

[3] = tested on: Cavia porcellus; experiment: Effect on collapse time of antigen-induced bronchospasm in passively sensitized guinea pigs (at 50 mg/kg, po).MCT for untreated animals is 254+/-18.; format: functional
[4] = tested on: Cavia porcellus; experiment: Effect on collapse time of antigen-induced bronchospasm in passively sensitized guinea pigs (at 25 mg/kg, po).MCT for untreated animals is 254+/-18.; format: functional
[5] = tested on: Cavia porcellus; experiment: Effect on left ventricular dP/dtmax 0(mins) after intravenous administration in anesthetized guinea pigs after a intravenous administration of 3 mg/kg; format: functional, Heart left ventricle
Procedure, shortened: (§1)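 Male guinea pigs anesthetized with pentobarbital sodium (50 mg/kg ip), ventilated via tracheotomy with room air (60/min, 10 mL/kg). Left-ventricular cannula via left common carotid to a pressure transducer for LVP and LV dP/dtmax; heart rate triggered by LVP. Drug given iv through the left jugular vein, vehicle PEG 400 diluted with saline. Change expressed as % of pretreatment value; mean ± SEM, n = 5.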

[6] = tested on: Cavia porcellus; experiment: Effect on collapse time of antigen-induced bronchospasm in passively sensitized guinea pigs (at 25 mg/kg, po). MCT for untreated animals is 254+/-18; format: functional
[7] = tested on: Cavia porcellus; experiment: Effect on left ventricular dP/dtmax 1(mins) after intravenous administration in anesthetized guinea pigs after a intravenous administration of 3 mg/kg; format: functional, Heart left ventricle; procedure, shortened: as §1
[8] = tested on: Cavia porcellus; experiment: Effect on heart rate 3(mins) after intravenous administration in anesthetized guinea pigs after intravenous administration of 3 mg/kg; format: functional; procedure, shortened: as §1
[9] = species: Cavia porcellus; experiment: Inhibitory effect on spasmogen (histamine) induced contraction of guinea pig tracheal strips.; format: functional; settings: Trachea
Procedure, shortened: (§2)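 Zig-zag tracheal strips from normal guinea pigs, equilibrated 1 h in Krebs–Henseleit (95% O2/5% CO2, 37 °C). Contracted with carbachol 3 × 10⁻⁶ mol final, histamine 3 × 10⁻⁵ mol, or LTD4 50 µg/mL. Drug added cumulatively every 7 min after the plateau; isotonic recording. IC50 for 50% relaxation by least-squares regression.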

[10] = tested on: Cavia porcellus; experiment: Effect of the compound (peroral administration) on anaphylactic bronchoconstriction in passively sensitized guinea pigs.; format: functional; settings: Lung, po
Procedure, shortened: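 Male Hartley guinea pigs (350–450 g) passively sensitized ip with rabbit anti-OA serum 16–24 h before. Urethane-anesthetized, gallamine-paralysed, ventilated. Air overflow (Konzett–Rössler) after OA 5 mg/kg iv. Compound suspended in 0.3% Tween 80, given orally 1 h before challenge. ED50 by linear regression of AUC versus log dose.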

[11] = tested on: Cavia porcellus; experiment: Effect of the compound (intravenous administration) on anaphylactic bronchoconstriction in passively sensitized guinea pigs.; format: functional; settings: Lung
Procedure, shortened: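 Male Hartley guinea pigs (350–450 g) passively sensitized ip with rabbit anti-OA serum 16–24 h before. Urethane anesthesia (1.5 g/kg ip), gallamine 10 mg/kg iv, ventilated 60–70 strokes/min. Konzett–Rössler air overflow after OA challenge 5 mg/kg iv. Compound in PEG 400 diluted with saline, given iv 90 s after challenge. ED50 by linear regression of AUC versus log dose.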

[12] = species: Cavia porcellus; experiment: Inhibitory effect on spasmogen (carbachol) induced contraction of guinea pig tracheal strips.; format: functional; settings: Trachea; procedure, shortened: as §2
[13] = tested on: Cavia porcellus; experiment: Effect on left ventricular dP/dtmax 3(mins) after intravenous administration in anesthetized guinea pigs after a intravenous administration of 3 mg/kg; format: functional, Heart left ventricle; procedure, shortened: as §1
[14] = tested on: Cavia porcellus; experiment: Effect on heart rate 0(mins) after intravenous administration in anesthetized guinea pigs after intravenous administration of 3 mg/kg; format: functional; procedure, shortened: as §1
[15] = tested on: Cavia porcellus; experiment: Effect on heart rate 1(mins) after intravenous administration in anesthetized guinea pigs after intravenous administration of 3 mg/kg; format: functional; procedure, shortened: as §1
[16] = tested on: Cavia porcellus; experiment: Effect on left ventricular dP/dtmax 5(mins) after intravenous administration in anesthetized guinea pigs after a intravenous administration of 3 mg/kg; format: functional, Heart left ventricle; procedure, shortened: as §1
[17] = tested on: Cavia porcellus; experiment: Effect on heart rate 5(mins) after intravenous administration in anesthetized guinea pigs after intravenous administration of 3 mg/kg; format: functional; procedure, shortened: as §1
[18] = species: Cavia porcellus; experiment: Inhibitory effect on spasmogen (leukotriene, LTD4) induced contraction of guinea pig tracheal strips.; format: functional; settings: Trachea; procedure, shortened: as §2
[19] = tested on: Cavia porcellus; experiment: Effect on heart rate 0(mins) after intravenous administration in anesthetized guinea pigs.; format: functional
Procedure, shortened: (§3)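 Male guinea pigs under pentobarbital (50 mg/kg ip), tracheotomy, room-air ventilation at 60/min, 10 mL/kg. Carotid cannula advanced into the left ventricle to read LVP and LV dP/dtmax; heart rate triggered from LVP. Single 3 mg/kg iv dose via jugular vein. Values are percent of pretreatment, n = 5.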

[20] = tested on: Cavia porcellus; experiment: Effect on left ventricular dP/dtmax 5(mins) after intravenous administration in anesthetized guinea pigs; format: functional, Heart left ventricle; procedure, shortened: as §3
[21] = tested on: Cavia porcellus; experiment: Effect on left ventricular dP/dtmax 3(mins) after intravenous administration in anesthetized guinea pigs; format: functional, Heart left ventricle; procedure, shortened: as §3
[22] = tested on: Cavia porcellus; experiment: Effect on left ventricular dP/dtmax 1(mins) after intravenous administration in anesthetized guinea pigs.; format: functional, Heart left ventricle; procedure, shortened: as §3
[23] = tested on: Cavia porcellus; experiment: Effect on heart rate 1(mins) after intravenous administration in anesthetized guinea pigs.; format: functional; procedure, shortened: as §3
[24] = tested on: Cavia porcellus; experiment: Effect on left ventricular dP/dtmax 0(mins) after intravenous administration in anesthetized guinea pigs.; format: functional, Heart left ventricle; procedure, shortened: as §3
[25] = tested on: Cavia porcellus; experiment: Effect on heart rate 3(mins) after intravenous administration in anesthetized guinea pigs; format: functional; procedure, shortened: as §3
[26] = tested on: Cavia porcellus; experiment: Effect on heart rate 5(mins) after intravenous administration in anesthetized guinea pigs; format: functional; procedure, shortened: as §3

SMILES | IC50 [1] | MLD [2] | further results
CCCCn1c(=O)c2ncn(Cc3ccccc3)c2c2ccccc21 | > 30 µM | – | –
CCCCn1cnc2c(=O)n(CCCC)c3ccccc3c21 | 5.47 µM | > 300 mg/kg | MCT [3]: 504 s
CCCn1c(=O)c2ncn(C)c2c2ccccc21 | 10.7 µM | 300 mg/kg | –
Cn1cnc2c(=O)n(CC(=O)O)c3ccccc3c21 | > 30 µM | – | –
CCCCn1c(=O)c2ncn(C)c2c2cc(C)ccc21 | 7.97 µM | > 300 mg/kg | MCT [3]: 356 s
CCn1c(=O)c2ncn(C)c2c2ccccc21 | > 30 µM | – | –
CCCCn1c(=O)c2ncn(C)c2c2c(C)cccc21 | > 30 µM | – | –
CCCCn1c(=O)c2nnn(C)c2c2ccccc21 | 1.58 µM | > 300 mg/kg | MCT [3]: 296 s
C=CCCn1c(=O)c2ncn(C)c2c2ccccc21 | 5.62 µM | 200 mg/kg | MCT [3]: 342 s
CCCCn1c(=O)c2ncn(CCC)c2c2ccccc21 | 3.99 µM | > 300 mg/kg | –
CCCCn1c(=O)c2nc(O)n(C)c2c2ccccc21 | > 30 µM | – | –
CCCCn1c(=O)c2ncn(-c3ccccc3)c2c2ccccc21 | > 30 µM | – | –
Cn1cnc2c(=O)n(C)c3ccccc3c21 | > 30 µM | – | –
CCCCn1c(=O)c2ncn(CC)c2c2ccccc21 | 4.9 µM | > 300 mg/kg | –
CCCCn1c(=O)c2nc(S)n(C)c2c2ccccc21 | 8.2 µM | > 300 mg/kg | –
CCCCn1c(=O)c2ncn(C)c2c2cc(Cl)ccc21 | > 30 µM | – | –
COCCn1c(=O)c2ncn(C)c2c2ccccc21 | > 30 µM | – | –

SMILES | IC50 [1] | MLD [2] | further results
Cn1cnc2c(=O)n(Cc3ccco3)c3ccccc3c21 | > 30 µM | – | –
Cn1cnc2c(=O)n(C3CCCC3)c3ccccc3c21 | 6.58 µM | 300 mg/kg | –
CCCCn1c(=O)c2ncn(C(C)C)c2c2ccccc21 | 2.6 µM | > 300 mg/kg | MCT [4]: 425 s
CCCCn1c2c(c3c(ncn3C)c1=O)CCCC2 | > 30 µM | – | –
CCCCn1c(=O)c2ncn(C)c2c2ccccc21 | 0.25 µM | > 300 mg/kg | LV dP/dtmax [5]: 100%; MCT [6]: 342 s; LV dP/dtmax [7]: 91.6%; Heart rate [8]: 101%; IC50 [9]: 2.12 µM; ED50 [10]: 44.9 mg/kg; ED50 [11]: 0.42 mg/kg; IC50 [12]: 27.2 µM; LV dP/dtmax [13]: 98.9%; Heart rate [14]: 100%; Heart rate [15]: 98.5%; LV dP/dtmax [16]: 99.4%; Heart rate [17]: 101%; IC50 [18]: 9.19 µM
CCCCn1c(=O)c2nc(-c3ccc(Cl)c(Cl)c3)n(C)c2c2ccccc21 | > 30 µM | – | –
CCCCn1c(=O)c2ncn(C)c2c2cc(OC)c(OC)cc21 | > 30 µM | – | –
CCCCCn1c(=O)c2ncn(C)c2c2ccccc21 | > 30 µM | – | –
CCCCn1c(=O)c2nc(-c3ccco3)n(C)c2c2ccccc21 | > 30 µM | – | –
CCCCn1c(=O)c2nc(-c3ccc(OC)cc3)n(C)c2c2ccccc21 | > 30 µM | – | –
CC(C)Cn1c(=O)c2ncn(C)c2c2ccccc21 | > 30 µM | – | –
CCCCn1c(=O)c2ncn(C)c2c2ccc(Cl)cc21.Cl | 1.52 µM | > 300 mg/kg | MCT [3]: 289 s
CCCCn1c(=O)c2nc(-c3ccccc3)n(C)c2c2ccccc21 | > 30 µM | – | –
CCCCn1c(=O)c2nc(C)n(C)c2c2ccccc21 | > 30 µM | – | –
Cn1cnc2c(=O)n(Cc3ccccc3)c3ccccc3c21 | > 30 µM | – | –
Cn1c(=O)c2[nH]cnc2n(C)c1=O.Cn1c(=O)c2[nH]cnc2n(C)c1=O.NCCN [AMINOPHYLLINE] | 16.7 µM | – | Heart rate [19]: 100%; LV [20]: 116%; LV [21]: 117%; LV [22]: 125%; IC50 [9]: 33.2 µM; Heart rate [23]: 108%; LV [24]: 100%; Heart rate [25]: 105%; ED50 [10]: 51.7 mg/kg; ED50 [11]: 7.8 mg/kg; IC50 [12]: 37.7 µM; IC50 [18]: 23.6 µM; Heart rate [26]: 105%
Cn1c(=O)c2nc[nH]c2n(C)c1=O.O [THEOPHYLLINE] | 6.52 µM | – | MCT [4]: 389 s

From ChEMBL document CHEMBL1125336, “New bronchodilators. 1. 1,5-Substituted 1H-imidazo[4,5-c]quinolin-4(5H)-ones” (J Med Chem, 1992)
